From ChEMBL document CHEMBL4480426, “Novel multi-target directed ligands based on annelated xanthine scaffold with aromatic substituents acting on adenosine receptor and monoamine oxidase B. Synthesis, in vitro and in silico studies” (Bioorg Med Chem, 2019)

target: T1, Adenosine receptor A1 (Rattus norvegicus, UniProt P25099); experiment: Displacement of [3H]CCPA from adenosine A1 receptor in rat brain cortical membranes; assay type: cell membranes; settings: not given
T1 sequence (P25099 whole entry): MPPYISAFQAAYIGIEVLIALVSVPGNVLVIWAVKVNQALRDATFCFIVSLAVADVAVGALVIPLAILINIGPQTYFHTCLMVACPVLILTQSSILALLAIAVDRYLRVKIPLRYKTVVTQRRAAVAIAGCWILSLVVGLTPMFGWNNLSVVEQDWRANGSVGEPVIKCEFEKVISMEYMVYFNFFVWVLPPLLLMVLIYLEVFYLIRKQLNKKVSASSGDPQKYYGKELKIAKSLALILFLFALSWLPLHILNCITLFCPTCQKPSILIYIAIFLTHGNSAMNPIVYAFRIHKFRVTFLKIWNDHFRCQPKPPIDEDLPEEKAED

| SMILES | Ki |
| --- | --- |
| Cn1c(=O)c2c(nc3n2CCCN3Cc2ccc(Cl)cc2F)n(C)c1=O | 4.9 µM |
| Cn1c(=O)c2c(nc3n2CCCN3Cc2cc(C(F)(F)F)ccc2Cl)n(C)c1=O | 0.931 µM |
| Cn1c(=O)c2c(nc3n2CCCN3Cc2ccc(Cl)c(C(F)(F)F)c2)n(C)c1=O | > 1 µM |
| Cn1c(=O)c2c(nc3n2CCCN3Cc2ccc(F)cc2Cl)n(C)c1=O | > 1 µM |
| COc1ccc(CN2CCCn3c2nc2c3c(=O)n(C)c(=O)n2C)cc1Cl | > 1 µM |
| Cn1c(=O)c2c(nc3n2CCCN3Cc2cccc(Br)c2)n(C)c1=O | 0.965 µM |
| Cc1cccc(CN2CCCn3c2nc2c3c(=O)n(C)c(=O)n2C)c1 | 1.91 µM |

target: Adenosine receptor A2a (Homo sapiens, UniProt P29274); experiment: Displacement of [3H]MSX2 from recombinant human adenosine A2a receptor expressed in HEK293 cells; assay type: cell-based; settings: not given
Sequence (P29274 whole entry): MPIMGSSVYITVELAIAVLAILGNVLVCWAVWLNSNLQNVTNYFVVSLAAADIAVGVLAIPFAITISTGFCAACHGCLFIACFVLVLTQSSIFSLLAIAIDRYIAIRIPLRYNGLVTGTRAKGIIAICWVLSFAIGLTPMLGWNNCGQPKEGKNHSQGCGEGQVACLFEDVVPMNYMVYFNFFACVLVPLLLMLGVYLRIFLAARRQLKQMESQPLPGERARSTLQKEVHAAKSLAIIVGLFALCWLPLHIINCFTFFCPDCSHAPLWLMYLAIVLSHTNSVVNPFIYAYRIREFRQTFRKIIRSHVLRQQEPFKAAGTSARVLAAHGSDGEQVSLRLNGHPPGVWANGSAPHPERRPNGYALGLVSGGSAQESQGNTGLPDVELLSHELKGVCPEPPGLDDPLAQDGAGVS

| SMILES | Ki |
| --- | --- |
| Cn1c(=O)c2c(nc3n2CCCN3Cc2ccc(Cl)cc2F)n(C)c1=O | 8.91 µM |
| Cn1c(=O)c2c(nc3n2CCCN3Cc2cc(C(F)(F)F)ccc2Cl)n(C)c1=O | > 1 µM |
| Cn1c(=O)c2c(nc3n2CCCN3Cc2ccc(Cl)c(C(F)(F)F)c2)n(C)c1=O | > 1 µM |
| Cn1c(=O)c2c(nc3n2CCCN3Cc2ccc(F)cc2Cl)n(C)c1=O | > 1 µM |
| COc1ccc(CN2CCCn3c2nc2c3c(=O)n(C)c(=O)n2C)cc1Cl | 8 µM |
| Cn1c(=O)c2c(nc3n2CCCN3Cc2cccc(Br)c2)n(C)c1=O | 1.7 µM |
| Cc1cccc(CN2CCCn3c2nc2c3c(=O)n(C)c(=O)n2C)c1 | > 1 µM |

target: T2, Adenosine receptor A2b (Homo sapiens, UniProt P29275); experiment: Displacement of [3H]PSB603 from recombinant human adenosine A2b receptor expressed in HEK293 cells; assay type: cell-based; settings: not given
T2 sequence (P29275 whole entry): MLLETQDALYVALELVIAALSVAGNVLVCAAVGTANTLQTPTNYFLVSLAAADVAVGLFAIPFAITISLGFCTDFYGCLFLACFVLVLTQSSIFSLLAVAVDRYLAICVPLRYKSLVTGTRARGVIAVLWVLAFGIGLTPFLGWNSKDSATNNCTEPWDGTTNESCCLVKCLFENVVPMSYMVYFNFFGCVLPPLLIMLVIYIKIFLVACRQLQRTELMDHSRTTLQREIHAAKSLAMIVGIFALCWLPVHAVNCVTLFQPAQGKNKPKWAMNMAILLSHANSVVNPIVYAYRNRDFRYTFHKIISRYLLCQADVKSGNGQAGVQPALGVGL

| SMILES | Ki |
| --- | --- |
| Cn1c(=O)c2c(nc3n2CCCN3Cc2ccc(Cl)cc2F)n(C)c1=O | > 1 µM |
| Cn1c(=O)c2c(nc3n2CCCN3Cc2cc(C(F)(F)F)ccc2Cl)n(C)c1=O | > 1 µM |
| Cn1c(=O)c2c(nc3n2CCCN3Cc2ccc(Cl)c(C(F)(F)F)c2)n(C)c1=O | > 1 µM |
| Cn1c(=O)c2c(nc3n2CCCN3Cc2ccc(F)cc2Cl)n(C)c1=O | > 1 µM |
| COc1ccc(CN2CCCn3c2nc2c3c(=O)n(C)c(=O)n2C)cc1Cl | > 1 µM |
| Cn1c(=O)c2c(nc3n2CCCN3Cc2cccc(Br)c2)n(C)c1=O | > 1 µM |
| Cc1cccc(CN2CCCn3c2nc2c3c(=O)n(C)c(=O)n2C)c1 | > 1 µM |

target: T3, Adenosine receptor A3 (Homo sapiens, UniProt P0DMS8); experiment: Displacement of [3H]PSB11 from recombinant human adenosine A3 receptor expressed in CHO cells; assay type: cell-based; settings: not given
T3 sequence (P0DMS8 whole entry): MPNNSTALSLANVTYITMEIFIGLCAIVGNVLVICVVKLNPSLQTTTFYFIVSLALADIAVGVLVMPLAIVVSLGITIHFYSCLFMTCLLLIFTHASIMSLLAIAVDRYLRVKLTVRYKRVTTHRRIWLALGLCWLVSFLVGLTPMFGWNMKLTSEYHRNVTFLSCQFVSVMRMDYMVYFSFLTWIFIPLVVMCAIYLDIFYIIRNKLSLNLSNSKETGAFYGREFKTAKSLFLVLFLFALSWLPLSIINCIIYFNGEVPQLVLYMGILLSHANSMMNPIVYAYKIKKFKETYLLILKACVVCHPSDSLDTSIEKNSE

| SMILES | Ki |
| --- | --- |
| Cn1c(=O)c2c(nc3n2CCCN3Cc2ccc(Cl)cc2F)n(C)c1=O | > 1 µM |
| Cn1c(=O)c2c(nc3n2CCCN3Cc2cc(C(F)(F)F)ccc2Cl)n(C)c1=O | > 1 µM |
| Cn1c(=O)c2c(nc3n2CCCN3Cc2ccc(Cl)c(C(F)(F)F)c2)n(C)c1=O | > 1 µM |
| Cn1c(=O)c2c(nc3n2CCCN3Cc2ccc(F)cc2Cl)n(C)c1=O | > 1 µM |
| COc1ccc(CN2CCCn3c2nc2c3c(=O)n(C)c(=O)n2C)cc1Cl | > 1 µM |
| Cn1c(=O)c2c(nc3n2CCCN3Cc2cccc(Br)c2)n(C)c1=O | > 1 µM |
| Cc1cccc(CN2CCCn3c2nc2c3c(=O)n(C)c(=O)n2C)c1 | > 1 µM |

target: T4, Amine oxidase [flavin-containing] A (Homo sapiens, UniProt P21397); experiment: Inhibition of recombinant human MAOA expressed in baculovirus infected BTI insect cells using p-tyramine as substrate preincubated for 30 mins followed by substrate addition and measured over 45 mins by horseradish peroxidase-Amplex Red-coupled fluorometric assay; settings: not given
T4 sequence (P21397 whole entry): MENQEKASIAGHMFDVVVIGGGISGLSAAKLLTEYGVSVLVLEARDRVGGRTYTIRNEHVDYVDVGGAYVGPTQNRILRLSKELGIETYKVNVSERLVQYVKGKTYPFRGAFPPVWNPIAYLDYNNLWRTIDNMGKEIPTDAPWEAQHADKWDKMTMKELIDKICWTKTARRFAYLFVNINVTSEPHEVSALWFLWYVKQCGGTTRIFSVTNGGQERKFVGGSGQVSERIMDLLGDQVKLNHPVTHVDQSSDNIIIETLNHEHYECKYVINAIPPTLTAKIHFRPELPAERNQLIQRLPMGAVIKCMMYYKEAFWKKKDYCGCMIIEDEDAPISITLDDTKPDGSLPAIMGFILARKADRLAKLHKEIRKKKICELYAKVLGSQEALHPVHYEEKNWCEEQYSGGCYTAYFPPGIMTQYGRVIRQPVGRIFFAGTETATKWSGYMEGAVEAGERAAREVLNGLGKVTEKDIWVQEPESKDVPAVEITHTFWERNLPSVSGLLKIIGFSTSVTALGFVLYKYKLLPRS
In short: (§1)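 Human recombinant MAO-A or MAO-B enzyme. Activity detected fluorometrically with the Amplex Red monoamine oxidase assay.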

| SMILES | IC50 |
| --- | --- |
| Cn1c(=O)c2c(nc3n2CCCN3Cc2ccc(Cl)cc2F)n(C)c1=O | > 1 µM |
| Cn1c(=O)c2c(nc3n2CCCN3Cc2ccc(Cl)c(C(F)(F)F)c2)n(C)c1=O | > 1 µM |
| COc1ccc(CN2CCCn3c2nc2c3c(=O)n(C)c(=O)n2C)cc1Cl | > 100 µM |
| Cn1c(=O)c2c(nc3n2CCCN3Cc2cccc(Br)c2)n(C)c1=O | > 1 µM |
| Cc1cccc(CN2CCCn3c2nc2c3c(=O)n(C)c(=O)n2C)c1 | > 100 µM |

target: T5, Amine oxidase [flavin-containing] B (Homo sapiens, UniProt P27338); experiment: Inhibition of recombinant human MAOB expressed in baculovirus infected BTI insect cells using p-tyramine as substrate preincubated for 30 mins followed by substrate addition and measured over 45 mins by horseradish peroxidase-Amplex Red-coupled fluorometric assay; settings: not given; in short: as §1
T5 sequence (P27338 whole entry): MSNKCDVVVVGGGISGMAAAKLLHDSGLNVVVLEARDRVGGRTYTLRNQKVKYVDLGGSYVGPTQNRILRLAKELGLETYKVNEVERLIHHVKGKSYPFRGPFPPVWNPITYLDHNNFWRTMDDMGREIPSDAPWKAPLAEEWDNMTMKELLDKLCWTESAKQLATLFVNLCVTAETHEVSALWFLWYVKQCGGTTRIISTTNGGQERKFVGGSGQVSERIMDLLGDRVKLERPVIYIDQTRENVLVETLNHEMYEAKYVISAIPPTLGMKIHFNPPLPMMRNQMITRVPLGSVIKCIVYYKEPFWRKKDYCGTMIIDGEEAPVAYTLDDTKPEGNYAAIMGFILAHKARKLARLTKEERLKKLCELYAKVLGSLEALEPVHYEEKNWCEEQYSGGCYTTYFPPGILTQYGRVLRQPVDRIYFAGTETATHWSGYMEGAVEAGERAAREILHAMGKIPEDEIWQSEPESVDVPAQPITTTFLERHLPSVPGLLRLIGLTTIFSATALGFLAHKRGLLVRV

| SMILES | IC50 |
| --- | --- |
| Cn1c(=O)c2c(nc3n2CCCN3Cc2ccc(Cl)cc2F)n(C)c1=O | 0.377 µM |
| Cn1c(=O)c2c(nc3n2CCCN3Cc2cc(C(F)(F)F)ccc2Cl)n(C)c1=O | 1.07 µM |
| Cn1c(=O)c2c(nc3n2CCCN3Cc2ccc(Cl)c(C(F)(F)F)c2)n(C)c1=O | 0.31 µM |
| Cn1c(=O)c2c(nc3n2CCCN3Cc2ccc(F)cc2Cl)n(C)c1=O | 0.411 µM |
| Cn1c(=O)c2c(nc3n2CCCN3Cc2ccc(C(C)(C)C)cc2)n(C)c1=O | 1.35 µM |
| COc1ccc(CN2CCCn3c2nc2c3c(=O)n(C)c(=O)n2C)cc1Cl | 0.407 µM |
| Cn1c(=O)c2c(nc3n2CCCN3Cc2cccc(Br)c2)n(C)c1=O | 0.396 µM |
| Cc1cccc(CN2CCCn3c2nc2c3c(=O)n(C)c(=O)n2C)c1 | 0.313 µM |

target: T4, Amine oxidase [flavin-containing] A; experiment: Inhibition of recombinant human MAOA expressed in baculovirus infected BTI insect cells at 1 to 100 uM using p-tyramine as substrate preincubated for 30 mins followed by substrate addition and measured over 45 mins by horseradish peroxidase-Amplex Red-coupled fluorometric assay relative to control; settings: 0.75 h; in short: as §1

| SMILES | inhibition (INH) |
| --- | --- |
| Cn1c(=O)c2c(nc3n2CCCN3Cc2ccc(Cl)cc2F)n(C)c1=O | 2% |
| Cn1c(=O)c2c(nc3n2CCCN3Cc2ccc(Cl)c(C(F)(F)F)c2)n(C)c1=O | 2% |
| COc1ccc(CN2CCCn3c2nc2c3c(=O)n(C)c(=O)n2C)cc1Cl | 38% |
| Cn1c(=O)c2c(nc3n2CCCN3Cc2cccc(Br)c2)n(C)c1=O | -1% |
| Cc1cccc(CN2CCCn3c2nc2c3c(=O)n(C)c(=O)n2C)c1 | 17% |
